High-throughput results: PubChem, several laboratories
Compounds with a hit are over-represented: about 1.9% of the library has one in this group of screens.
NOD2 RIPK2 PPI – NOD2-RIPK2 binding disruptors in cells, primary screen, fluorescence, CHO cells, BLA complementation; Receptor-interacting serine/threonine-protein kinase 2 (Homo sapiens), O43353; CCF4 ratio; inhibition, % at 4.98 µM; 360,000 tested, 0.38% active; in the data active = inhibition above about 21%;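 also: 0% = vehicle only and 100% = reference blocker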
TLR9-MyD88 inh – inhibitors of TLR9-MyD88 association in cells, primary screen, cell-based, CHO, BLA complementation, fluorescence; Toll-like receptor 9 (Homo sapiens) + Myeloid differentiation primary response protein …; inhibition, % at 4.98 µM; CCF4 FRET ratio; AID 504734, 2011; 340,000 tested, 0.21% active;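 active = inhibition above the mean over all tested compounds plus 3 SD, cut at about 21% in these data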;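 also: 0% = DMSO only wells and 100% = clavulanate BLA inhibitor control wells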
MC4R antag cAMP – MC4R antagonists of cAMP signaling, primary screen, cell-based, TR-FRET, antagonist arm of biased-ligand search | MC4R-expressing cells, MTII-stimulated cAMP, LANCE TR-FRET | 360,000 tested, 0.48% active | inhibition, % at 6.5 µM | AID 540295, 2011;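 active = inhibition above its plate's cutoff, the mean of tested wells on that plate plus 3 SD, cut at about 29% in these data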;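 also: 0% = Melanotan II alone and 100% = Melanotan II plus saturating MCL0020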
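Test system: U2OS cells stably expressing human melanocortin 4 receptor (MC4R); also added: Melanotan II challenge; compound: 6.5 µM single dose; timing: 30-min compound preincubation, 1-h Melanotan II challenge, 1-h detection, room temperature; signal: Eu-cAMP/anti-cAMP TR-FRET, emission 671 nm; repeats: one well per compound, no replicates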
MC4R ag barr – MC4R agonists recruiting beta-arrestin, primary screen, cell-based, luminescence, agonist arm of biased-ligand search; Melanocortin receptor 4 (Homo sapiens), P32245; U2OS MC4R beta-arrestin complementation; percent of melanotan II response, DMSO zero; activation, % at 8.9 µM; 360,000 tested, 0.98% active;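 active = activation above a per-plate cutoff, the mean activation of sample wells on that plate plus 3 SD, cut at about 8% in these data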
NTR1 agonist – agonists of human NTR1, primary screen, imaging, U2OS cells, beta-arrestin-GFP, high content. Neurotensin receptor type 1 (Homo sapiens), P30989. NTR1-U2OS beta-arrestin-GFP spot imaging, agonist mode. activation, % at 20 µM. 330,000 tested, 0.17% active;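 active = activation at or above 40% of the spot to cytoplasm intensity ratio, with at least 20 cells analyzed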;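 also: 0% = DMSO without peptide and 100% = 100 nM NTR1 peptide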
TLR4 MyD88 comp – inhibitors of TLR4-MyD88 association in cells, primary screen, cell-based, HeLa CL3-4, BLA complementation, FRET ratio; 200,000 tested, 0.18% active; inhibition, % at 8.4 µM; Toll-like receptor 4 (Homo sapiens) + Myeloid differentiation primary response protein …; HeLa CL3-4 TLR4/MyD88 BLA complementation; AID 861, 2007; in the data active = inhibition above about 25%;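 also: 0% = vehicle and 100% = reference inhibitor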
cAMP nonselect – nonselective cAMP signaling inhibitors, parental cells, counter-screen for MC4R biased antagonist project, cell-based, TR-FRET, U2OS, forskolin, triplicate | shares compounds with MC4R antag cAMP | LANCE TR-FRET | inhibition, % at 6.5 µM | 1,600 tested, 26% active;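 active = mean inhibition over triplicates above the low-control well mean plus 3 SD, set per campaign, cut at about 13% in these data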;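 also: signal is single emission at 671 nm which falls as cellular cAMP rises; 0% = forskolin-stimulated wells and 100% = buffer without forskolin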
MC4R antag conf – MC4R cAMP antagonists, retest, confirmation, cell-based, TR-FRET. shares compounds with MC4R antag cAMP. MC4R-expressing cells, MTII-stimulated cAMP. inhibition, % at 6.5 µM. 1,600 tested, 27% active. AID 602195, 2012; in the data active = inhibition above about 29%;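 also: 0% = agonist stimulated wells alone and 100% = agonist stimulated wells plus saturating reference antagonist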
MC4R barr ag – MC4R beta-arrestin agonists, retest, confirmation, cell-based, luminescence, U2OS | shares compounds with MC4R ag barr | U2OS MC4R beta-arrestin recruitment; scaled DMSO 0%, Melanotan II 100% | activation, % at 8.9 µM | 2,400 tested, 31% active | AID 602192, 2012;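 active = mean activation across replicates above the hit cutoff set in the earlier primary screen, cut at about 8% in these data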
MOR-DOR barr ag – agonists of MOR-DOR heterodimerization, counter-screen for MC4R biased agonist project, cell-based, luminescence. U2OS PathHunter beta-arrestin, beta-gal luminescence; percent of deltorphin B response, DMSO zero. 2,400 tested, 5.8% active. shares compounds with MC4R ag barr. AID 602194, 2012. activation, % at 9.2 µM;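 active = mean activation across replicates exceeds the hit threshold derived in the earlier primary screen, cut at about 18% in these data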;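 also: 100% = deltorphin B at 0.9 µM final and 0% = DMSO alone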
NOD2-RIPK2 conf – NOD2-RIPK2 binding disruptors, retest, confirmation, fluorescence, CHO cells, BLA complementation, triplicate. CCF4 FRET. shares compounds with NOD2 RIPK2 PPI. inhibition, % at 4.98 µM. 1,200 tested, 70% active;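 active = mean inhibition across replicates above a set limit taken from the earlier primary screen, cut at about 21% in these data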;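 also: 0% = DMSO-only wells and the high end = clavulanate BLA-blocked wells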
NOD2 BLA counter – hits BLA reporter in NOD2-RIPK2 inhibitor counterscreen. inhibition, % at 4.98 µM. 1,200 tested, 57% active. AID 624371. CHO BLA reporter, CCF4 FRET ratio. shares compounds with NOD2 RIPK2 PPI;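 active = mean inhibition above the low-control mean inhibition plus three low-control SD, cut at about 11% in these data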;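 also: 0% = DMSO only wells and 100% = clavulanate high control wells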
* = called active by the depositor; ! = a repeat was not active.

How did CC1=C(CO)C(=O)OC([C@@H](C)C2CC[C@H]3C4C[C@H]5O[C@]56[C@@H](O)C=CC(=O)[C@]6(C)C4CC[C@]23C)C1 (stereo partly drawn) do in these assays?
NOD2 RIPK2 PPI: 47*; TLR9-MyD88 inh: 3; MC4R antag cAMP: 39*; MC4R ag barr: -1; cAMP nonselect: -3; MC4R antag conf: 48*; NOD2-RIPK2 conf: 63*; NOD2 BLA counter: 7

How did Cc1cc(C)c(C#N)c(SCC(=O)Nc2cccc(S(=O)(=O)N3CCCC3)c2)n1 do in these assays?
NOD2 RIPK2 PPI: -1; TLR9-MyD88 inh: -2; MC4R antag cAMP: 32*; MC4R ag barr: 10.0*; NTR1 agonist: 6; cAMP nonselect: 45*; MC4R antag conf: 82*; MC4R barr ag: -1; MOR-DOR barr ag: 4

What do the screens show for `CC(O)CC(=O)OC[C@]12CC[C@H]3[C@@](C)(CC[C@H]4C(C)(C)CCC[C@]34C)[C@@H]1CC(C1=CC(=O)OC1O)O2` (stereo partly drawn)?
NOD2 RIPK2 PPI: 14; MC4R antag cAMP: 33*; MC4R ag barr: 16*; cAMP nonselect: 0; MC4R antag conf: 23; MC4R barr ag: 24*; MOR-DOR barr ag: 16

How did CCCCNc1c(-c2cccc(-c3cc(C(C)=O)cs3)c2)nc2cc(C)ccn12 do in these assays?
NOD2 RIPK2 PPI: -10; TLR9-MyD88 inh: 0; MC4R antag cAMP: 36*; MC4R ag barr: 11*; NTR1 agonist: 38; cAMP nonselect: 1; MC4R antag conf: 9; MC4R barr ag: 9.5*; MOR-DOR barr ag: 6

How did Cc1ccccc1CS(=O)(=O)c1nnc([C@H](CC(C)C)NC(=O)OC(C)(C)C)o1 do in these assays?
NOD2 RIPK2 PPI: 26*; TLR9-MyD88 inh: 0; MC4R antag cAMP: 33*; MC4R ag barr: -1; NTR1 agonist: 20; TLR4 MyD88 comp: 11; cAMP nonselect: 11; MC4R antag conf: 20; NOD2-RIPK2 conf: 42*; NOD2 BLA counter: -5

What do the screens show for `CCCCCCCCCCCCCCCC[n+]1cccc(C(=O)N(CC)CC)c1`?
NOD2 RIPK2 PPI: -17; TLR9-MyD88 inh: 3; MC4R antag cAMP: 29*!; MC4R ag barr: 13*; NTR1 agonist: 8; TLR4 MyD88 comp: 8; cAMP nonselect: 7; MC4R antag conf: 50*; MC4R barr ag: 23*; MOR-DOR barr ag: 4

What do the screens show for `CC(C)[C@H](NC(=O)OC(C)(C)C)c1nnc(S(=O)(=O)Cc2c(F)cccc2Cl)o1`?
NOD2 RIPK2 PPI: 69*; TLR9-MyD88 inh: 16; MC4R antag cAMP: 64*; MC4R ag barr: -3; NTR1 agonist: 33; cAMP nonselect: 27*; MC4R antag conf: 34*; NOD2-RIPK2 conf: 70*; NOD2 BLA counter: 10

What do the screens show for `Oc1ccc[n+](CCCCC[n+]2cccc(O)c2)c1`?
NOD2 RIPK2 PPI: -9; TLR9-MyD88 inh: -2; MC4R antag cAMP: 5; MC4R ag barr: -1; NTR1 agonist: 0

What do the screens show for `O=C(CCCN1C(=O)/C(=C/c2cccs2)SC1=S)NNC(=O)c1ccncc1`?
NOD2 RIPK2 PPI: -2; TLR9-MyD88 inh: -4; MC4R antag cAMP: 7; MC4R ag barr: 1; NTR1 agonist: 4; TLR4 MyD88 comp: 2

Results for CC(=O)c1cc2c(cc1NC(=O)Cc1ccsc1)OCO2 ?
NOD2 RIPK2 PPI: -3; TLR9-MyD88 inh: -8; MC4R antag cAMP: 1; MC4R ag barr: -1; NTR1 agonist: -1

Results for COc1ccc2[nH]c(C(=O)Nc3ccc(F)cc3Br)cc2c1 ?
NOD2 RIPK2 PPI: 16; TLR9-MyD88 inh: 7; MC4R antag cAMP: 29*; MC4R ag barr: 26*; NTR1 agonist: -1; cAMP nonselect: 21*; MC4R antag conf: 20; MC4R barr ag: 1; MOR-DOR barr ag: 5

What do the screens show for `CCOC(=O)c1cc(-c2csc(N/N=C/c3ccccc3Cl)n2)on1`?
NOD2 RIPK2 PPI: 2; TLR9-MyD88 inh: 4; MC4R antag cAMP: 40*; MC4R ag barr: 22*; NTR1 agonist: 3; cAMP nonselect: 14*; MC4R antag conf: 71*; MC4R barr ag: 13*; MOR-DOR barr ag: 5

What do the screens show for `NC(=S)NN=C1C=CCCC1`?
NOD2 RIPK2 PPI: 5; TLR9-MyD88 inh: 3; MC4R antag cAMP: 3; MC4R ag barr: 0

Results for COc1cc(NC(=S)NC2CC(C)(C)NC(C)(C)C2)c(OC)cc1Cl ?
NOD2 RIPK2 PPI: -3; TLR9-MyD88 inh: -5; MC4R antag cAMP: 0; MC4R ag barr: -2; NTR1 agonist: -1; TLR4 MyD88 comp: 0

What do the screens show for `COc1ccc2c(C)cc(SCC(=O)N(C)C3CCS(=O)(=O)C3)nc2c1` (stereo not drawn)?
NOD2 RIPK2 PPI: 0; TLR9-MyD88 inh: 2; MC4R antag cAMP: -1; MC4R ag barr: 0; NTR1 agonist: 0; TLR4 MyD88 comp: 7
